Calls of active or inactive are those of the source. No cut-off for these calls is given here.
Key:
Format in all cases: nucleic-acid assay
[1] = tested on: Quadruplex DNA; experiment: Binding affinity to G-quadruplex homo-purine guanine-rich GA1 (GAGGGAGGGAGGGAAAAGGGGA) DNA (unknown origin) assessed as hypochromicity at 3.3 uM in 5K buffer by UV-Vis titration based analysis
Method in brief: (§1)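 NMM (~3-4 μM, absorbance ~0.5, 1 cm cuvette) in 5K buffer (10 mM LiCaco pH 7.2, 95 mM LiCl, 5 mM KCl), titrated with DNA annealed in 5K buffer (170-470 μM, final [DNA]/[NMM] at least five), 2 min equilibration per addition, spectra 350-480 nm at 20 °C. SVD analysis, fit with NMM concentration fixed. Ka is the average of at least three trials.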

[2] = tested on: Quadruplex DNA; experiment: Stabilization and preservation of G-quadruplex homo-purine guanine-rich GA2 (GAGGGAGGGAAAAGGGGAGGGA) DNA (unknown origin) parallel structure conformation assessed as increase in enthalpy change associated with melting transition at 2 equivalents in 100K buffer by UV-Visible melting analysis; settings: dose 2.0 equiv
Method in brief: (§2)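 ~4 μM DNA with or without 2 eq. NMM in 100K buffer (10 mM LiCaco pH 7.2, 100 mM KCl), annealed then cooled slowly. UV-Vis melting 20-90 °C, 0.5 or 0.2 °C/min, signal at 295 nm corrected at 335 nm. Tm and ΔH from a two-state fit (hysteresis under 3 °C).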

[3] = tested on: Quadruplex DNA; experiment: Binding affinity to G-quadruplex homo-purine guanine-rich GA3 (AGGGAAAAGGGGAGGGAAAAGGGGA) DNA (unknown origin) at DNA:compound concentration ratio of 1:2 in 5K buffer by UV-Vis titration based analysis; method in brief: as §1
[4] = tested on: Quadruplex DNA; experiment: Stabilization and preservation of G-quadruplex homo-purine guanine-rich GA2 (GAGGGAGGGAAAAGGGGAGGGA) DNA (unknown origin) parallel structure conformation assessed as elimination of higher order species at 2 equivalents in 100K buffer by native PAGE analysis; settings: dose 2.0 equiv
Method in brief: (§3)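 Native 15% polyacrylamide gel in 1×TBE plus 10 mM KCl. Samples of ~50 μM DNA, alone or with 2 eq. NMM, in 100K buffer. Run 150 min at 150 V at room temperature after pre-running, with a dT15-dT57 ladder. Stains-All visualization.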

[5] = tested on: Quadruplex DNA; experiment: Stabilization and preservation of G-quadruplex homo-purine guanine-rich GA3 (AGGGAAAAGGGGAGGGAAAAGGGGA) DNA (unknown origin) parallel structure conformation assessed as increase in enthalpy change associated with melting transition at 2 equivalents in 100K buffer by UV-Visible melting analysis; settings: dose 2.0 equiv; method in brief: as §2
[6] = tested on: Quadruplex DNA; experiment: Binding affinity to G-quadruplex homo-purine guanine-rich GA2 (GAGGGAGGGAAAAGGGGAGGGA) DNA (unknown origin) at DNA:compound concentration ratio of 1:2 in 5K buffer by fluorescence titration based analysis
Method in brief: (§4)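 Fluorescence titration at 20 °C in 5K buffer: ~1.0 μM NMM titrated with 140-270 μM annealed DNA to a final [DNA]/[NMM] of at least eight. Excitation 395-398 nm (UV-Vis isosbestic points), emission 560-720 nm. Single-component SVD, fit to 1:1, 1:2 and 2:1 models. Ka is the average of at least three trials.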

[7] = tested on: Quadruplex DNA; experiment: Stabilization and preservation of G-quadruplex homo-purine guanine-rich GA1 (GAGGGAGGGAGGGAAAAGGGGA) DNA (unknown origin) parallel structure conformation at 2 equivalents in 100K buffer by circular dichroism scan analysis; settings: dose 2.0 equiv
Method in brief: (§5)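 CD scans at 20 °C of ~4 μM annealed DNA, alone or with 2 eq. NMM, in 100K buffer. Range 220-330 nm, 1 cm cuvette, 2 nm bandwidth, five scans averaged.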

[8] = tested on: Quadruplex DNA; experiment: Binding affinity to G-quadruplex homo-purine guanine-rich GA3 (AGGGAAAAGGGGAGGGAAAAGGGGA) DNA (unknown origin) assessed as hypochromicity at 3.3 uM in 5K buffer by circular dichroism scan analysis
[9] = tested on: Quadruplex DNA; experiment: Binding affinity to G-quadruplex homo-purine guanine-rich GA2 (GAGGGAGGGAAAAGGGGAGGGA) DNA (unknown origin) at DNA:compound concentration ratio of 1:1 in 5K buffer by UV-Vis titration based analysis; method in brief: as §1
[10] = tested on: Quadruplex DNA; experiment: Stabilization and preservation of G-quadruplex homo-purine guanine-rich GA1 (GAGGGAGGGAGGGAAAAGGGGA) DNA (unknown origin) parallel structure conformation assessed as increase in enthalpy change associated with melting transition at 2 equivalents in 100K buffer by UV-Visible melting analysis; settings: dose 2.0 equiv; method in brief: as §2
[11] = tested on: Quadruplex DNA; experiment: Binding affinity to G-quadruplex homo-purine guanine-rich GA2 (GAGGGAGGGAAAAGGGGAGGGA) DNA (unknown origin) at DNA:compound concentration ratio of 2:1 in 5K buffer by fluorescence titration based analysis; method in brief: as §4
[12] = tested on: Quadruplex DNA; experiment: Binding affinity to G-quadruplex homo-purine guanine-rich GA2 (GAGGGAGGGAAAAGGGGAGGGA) DNA (unknown origin) assessed as hypochromicity at 3.3 uM in 5K buffer by circular dichroism scan analysis
[13] = tested on: Quadruplex DNA; experiment: Binding affinity to G-quadruplex homo-purine guanine-rich GA3 (AGGGAAAAGGGGAGGGAAAAGGGGA) DNA (unknown origin) assessed as red shift at 3.3 uM in 5K buffer by circular dichroism scan analysis
[14] = tested on: Quadruplex DNA; experiment: Binding affinity to G-quadruplex homo-purine guanine-rich GA2 (GAGGGAGGGAAAAGGGGAGGGA) DNA (unknown origin) at DNA:compound concentration ratio of 1:1 in 5K buffer by fluorescence titration based analysis; method in brief: as §4
[15] = tested on: Quadruplex DNA; experiment: Stabilization and preservation of G-quadruplex homo-purine guanine-rich GA2 (GAGGGAGGGAAAAGGGGAGGGA) DNA (unknown origin) parallel structure conformation assessed as increase in melting temperature at 2 equivalents in 100K buffer by UV-Visible melting analysis; settings: dose 2.0 equiv; method in brief: as §2
[16] = tested on: Quadruplex DNA; experiment: Stabilization and preservation of G-quadruplex homo-purine guanine-rich GA1 (GAGGGAGGGAGGGAAAAGGGGA) DNA (unknown origin) parallel structure conformation assessed as increased homogeneity at 2 equivalents in 100K buffer by native PAGE analysis; settings: dose 2.0 equiv; method in brief: as §3
[17] = tested on: Quadruplex DNA; experiment: Binding affinity to G-quadruplex homo-purine guanine-rich GA3 (AGGGAAAAGGGGAGGGAAAAGGGGA) DNA (unknown origin) at DNA:compound concentration ratio of 1:1 in 5K buffer by fluorescence titration based analysis; method in brief: as §4
[18] = tested on: Quadruplex DNA; experiment: Binding affinity to G-quadruplex homo-purine guanine-rich GA3 (AGGGAAAAGGGGAGGGAAAAGGGGA) DNA (unknown origin) at DNA:compound concentration ratio of 2:1 in 5K buffer by fluorescence titration based analysis; method in brief: as §4
[19] = tested on: Quadruplex DNA; experiment: Binding affinity to G-quadruplex homo-purine guanine-rich GA3 (AGGGAAAAGGGGAGGGAAAAGGGGA) DNA (unknown origin) at DNA:compound concentration ratio of 2:1 in 5K buffer by UV-Vis titration based analysis; method in brief: as §1
[20] = tested on: Quadruplex DNA; experiment: Stabilization and preservation of G-quadruplex homo-purine guanine-rich GA1 (GAGGGAGGGAGGGAAAAGGGGA) DNA (unknown origin) parallel structure conformation assessed as increase in melting temperature at 2 equivalents in 100K buffer by UV-Visible melting analysis; settings: dose 2.0 equiv; method in brief: as §2
[21] = tested on: Quadruplex DNA; experiment: Binding affinity to G-quadruplex homo-purine guanine-rich GA3 (AGGGAAAAGGGGAGGGAAAAGGGGA) DNA (unknown origin) at DNA:compound concentration ratio of 1:2 in 5K buffer by fluorescence titration based analysis; method in brief: as §4
[22] = tested on: Quadruplex DNA; experiment: Binding affinity to G-quadruplex homo-purine guanine-rich GA1 (GAGGGAGGGAGGGAAAAGGGGA) DNA (unknown origin) at DNA:compound concentration ratio of 1:2 in 5K buffer by fluorescence titration based analysis; method in brief: as §4
[23] = tested on: Quadruplex DNA; experiment: Binding affinity to G-quadruplex homo-purine guanine-rich GA2 (GAGGGAGGGAAAAGGGGAGGGA) DNA (unknown origin) assessed as red shift at 3.3 uM in 5K buffer by circular dichroism scan analysis
[24] = tested on: Quadruplex DNA; experiment: Binding affinity to G-quadruplex homo-purine guanine-rich GA1 (GAGGGAGGGAGGGAAAAGGGGA) DNA (unknown origin) at DNA:compound concentration ratio of 1:2 in 5K buffer by UV-Vis titration based analysis; method in brief: as §1
[25] = tested on: Quadruplex DNA; experiment: Stabilization and preservation of G-quadruplex homo-purine guanine-rich GA3 (AGGGAAAAGGGGAGGGAAAAGGGGA) DNA (unknown origin) parallel structure conformation assessed as increase in melting temperature at 2 equivalents in 100K buffer by UV-Visible melting analysis; settings: dose 2.0 equiv; method in brief: as §2
[26] = tested on: Quadruplex DNA; experiment: Stabilization and preservation of G-quadruplex homo-purine guanine-rich GA3 (AGGGAAAAGGGGAGGGAAAAGGGGA) DNA (unknown origin) parallel structure conformation at 2 equivalents in 100K buffer by circular dichroism scan analysis; settings: dose 2.0 equiv; method in brief: as §5
[27] = tested on: Quadruplex DNA; experiment: Binding affinity to G-quadruplex homo-purine guanine-rich GA1 (GAGGGAGGGAGGGAAAAGGGGA) DNA (unknown origin) at DNA:compound concentration ratio of 1:1 in 5K buffer by fluorescence titration based analysis; method in brief: as §4
[28] = tested on: Quadruplex DNA; experiment: Stabilization and preservation of G-quadruplex homo-purine guanine-rich GA2 (GAGGGAGGGAAAAGGGGAGGGA) DNA (unknown origin) parallel structure conformation at 2 equivalents in 100K buffer by circular dichroism scan analysis; settings: dose 2.0 equiv; method in brief: as §5
[29] = tested on: Quadruplex DNA; experiment: Stabilization and preservation of G-quadruplex homo-purine guanine-rich GA3 (AGGGAAAAGGGGAGGGAAAAGGGGA) DNA (unknown origin) parallel structure conformation at 2 equivalents in 100K buffer by native PAGE analysis; settings: dose 2.0 equiv; method in brief: as §3
[30] = tested on: Quadruplex DNA; experiment: Binding affinity to G-quadruplex homo-purine guanine-rich GA1 (GAGGGAGGGAGGGAAAAGGGGA) DNA (unknown origin) at DNA:compound concentration ratio of 2:1 in 5K buffer by fluorescence titration based analysis; method in brief: as §4
[31] = tested on: Quadruplex DNA; experiment: Binding affinity to G-quadruplex homo-purine guanine-rich GA1 (GAGGGAGGGAGGGAAAAGGGGA) DNA (unknown origin) at DNA:compound concentration ratio of 2:1 in 5K buffer by UV-Vis titration based analysis; method in brief: as §1
[32] = tested on: Quadruplex DNA; experiment: Binding affinity to G-quadruplex homo-purine guanine-rich GA1 (GAGGGAGGGAGGGAAAAGGGGA) DNA (unknown origin) at DNA:compound concentration ratio of 1:1 in 5K buffer by UV-Vis titration based analysis; method in brief: as §1
[33] = tested on: Quadruplex DNA; experiment: Binding affinity to G-quadruplex homo-purine guanine-rich GA1 (GAGGGAGGGAGGGAAAAGGGGA) DNA (unknown origin) assessed as red shift at 3.3 uM in 5K buffer by UV-Vis titration based analysis; method in brief: as §1
[34] = tested on: Quadruplex DNA; experiment: Binding affinity to G-quadruplex homo-purine guanine-rich GA3 (AGGGAAAAGGGGAGGGAAAAGGGGA) DNA (unknown origin) at DNA:compound concentration ratio of 1:1 in 5K buffer by UV-Vis titration based analysis; method in brief: as §1

CCC1=C(C)c2cc3c(C)c(CCC(=O)O)c(cc4nc(cc5[nH]c(cc1n2)c(C)c5CC)C(C)=C4CCC(=O)O)n3C
Activity [1]: 21%
deltaH [2]: 63 kJ/mol
Ka [3]: 0.1 µM⁻¹
Activity [4]: Active
deltaH [5]: 14 kJ/mol
Ka [6]: 0.36 µM⁻¹
Activity [7]: Active
Activity [8]: 28%
Ka [9]: 1.4 µM⁻¹
deltaH [10]: 81 kJ/mol
Ka [11]: 3.7 µM⁻¹
Activity [12]: 19%
Activity [13]: 21.4 nm
Ka [14]: 1 µM⁻¹
ΔTm [15]: 13.1 °C
Activity [16]: Active
Ka [17]: 0.4 µM⁻¹
Ka [18]: 1.1 µM⁻¹
Ka [19]: 0.96 µM⁻¹
ΔTm [20]: 14.6 °C
Ka [21]: 0.2 µM⁻¹
Ka [22]: 0.18 µM⁻¹
Activity [23]: 21.3 nm
Ka [24]: 0.07 µM⁻¹
ΔTm [25]: 7 °C
Activity [26]: Active
Ka [27]: 0.4 µM⁻¹
Activity [28]: Active
Activity [29]: Active
Ka [30]: 1.1 µM⁻¹
Ka [31]: 0.8 µM⁻¹
Ka [32]: 0.19 µM⁻¹
Activity [33]: 21 nm
Ka [34]: 0.24 µM⁻¹
